In brackets after ≈: the same amount, converted by molar mass. Activity calls are given as the source filed them.
Experiments:
[1] = system: SK-MEL-28; experiment: Cytotoxicity against human SK-MEL-28 cells assessed as cell growth at 8 nM by sulforhodamine B assay relative to control; type: functional; conditions: read-out: Activity
[2] = system: MDA-MB-435; experiment: Cytotoxicity against human MDA-MB-435 cells assessed as cell growth at 80 uM by sulforhodamine B assay relative to control; type: functional; conditions: read-out: Activity
[3] = system: MCF7; experiment: Cytotoxicity against human MCF7 cells assessed as cell growth at 80 uM by sulforhodamine B assay relative to control; type: functional; conditions: read-out: Activity
[4] = system: KM12; experiment: Cytotoxicity against human KM12 cells by sulforhodamine B assay; type: functional
Method in brief: (§1)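 NCI Developmental Therapeutics Program 60-cell-line human tumor panel screen, run at NCI. A single-concentration pre-screen was followed by a five-concentration dose-response in 10-fold steps. GI50 is the concentration that reduces growth of treated cells to half that of untreated control cells. TGI is the concentration that completely halts growth.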

[5] = system: HOP-92; experiment: Cytotoxicity against human HOP92 cells assessed as cell growth at 8 uM by sulforhodamine B assay relative to control; type: functional; conditions: read-out: Activity
[6] = system: K562; experiment: Cytotoxicity against human K562 cells assessed as cell growth at 800 nM by sulforhodamine B assay relative to control; type: functional; conditions: read-out: Activity
[7] = system: SK-MEL-5; experiment: Cytotoxicity against human SK-MEL-5 cells assessed as cell growth at 800 nM by sulforhodamine B assay relative to control; type: functional; conditions: read-out: Activity
[8] = system: SF-295; experiment: Cytotoxicity against human SF295 cells assessed as cell growth at 8 nM by sulforhodamine B assay relative to control; type: functional; conditions: read-out: Activity
[9] = system: MDA-MB-231; experiment: Cytotoxicity against human MDA-MB-231 cells assessed as cell growth at 8 uM by sulforhodamine B assay relative to control; type: functional; conditions: read-out: Activity
[10] = system: NCI-H226; experiment: Cytotoxicity against human NCI-H226 cells assessed as cell growth at 80 uM by sulforhodamine B assay relative to control; type: functional; conditions: read-out: Activity
[11] = system: K562; experiment: Cytotoxicity against human K562 cells assessed as cell growth at 8 nM by sulforhodamine B assay relative to control; type: functional; conditions: read-out: Activity
[12] = system: SK-MEL-2; experiment: Cytotoxicity against human SK-MEL-2 cells assessed as cell growth at 8 uM by sulforhodamine B assay relative to control; type: functional; conditions: read-out: Activity
[13] = system: SNB-19; experiment: Cytotoxicity against human SNB19 cells by sulforhodamine B assay; type: functional; conditions: for TGI: read-out: pTGI (converted); method in brief: as §1
[14] = system: SNB-19; experiment: Cytotoxicity against human SNB19 cells assessed as cell growth at 8 uM by sulforhodamine B assay relative to control; type: functional; conditions: read-out: Activity
[15] = system: Aspergillus fumigatus; experiment: Antimicrobial activity against Aspergillus fumigatus ATCC 90906 by CLSI method; type: functional, organism-based
[16] = system: IGROV-1; experiment: Cytotoxicity against human IGROV1 cells assessed as cell growth at 80 nM by sulforhodamine B assay relative to control; type: functional; conditions: read-out: Activity
[17] = system: COLO 205; experiment: Cytotoxicity against human COLO205 cells assessed as cell growth at 80 uM by sulforhodamine B assay relative to control; type: functional; conditions: read-out: Activity
Method in brief: (§2)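 Run at NCI in the DTP 60-cell-line human tumor panel by standard procedure. Compounds were first screened at a single concentration, then tested at five tenfold-spaced concentrations. GI50 is the concentration reducing treated-cell growth to half that of untreated controls; TGI is the concentration completely halting growth.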

[18] = system: OVCAR-4; experiment: Cytotoxicity against human OVCAR4 cells assessed as cell growth at 80 uM by sulforhodamine B assay relative to control; type: functional; conditions: read-out: Activity
[19] = system: M14; experiment: Cytotoxicity against human M14 cells assessed as cell growth at 800 nM by sulforhodamine B assay relative to control; type: functional; conditions: read-out: Activity
[20] = system: HCT-15; experiment: Cytotoxicity against human HCT15 cells assessed as cell growth at 80 nM by sulforhodamine B assay relative to control; type: functional; conditions: read-out: Activity
[21] = system: UACC-62; experiment: Cytotoxicity against human UACC62 cells assessed as cell growth at 8 uM by sulforhodamine B assay relative to control; type: functional; conditions: read-out: Activity
[22] = system: Fusarium sp.; experiment: Antimicrobial activity against Fusarium sp. by CLSI method; type: functional, organism-based
[23] = system: SF-295; experiment: Cytotoxicity against human SF295 cells assessed as cell growth at 80 nM by sulforhodamine B assay relative to control; type: functional; conditions: read-out: Activity
[24] = system: RXF 393; experiment: Cytotoxicity against human RXF393 cells assessed as cell growth at 800 nM by sulforhodamine B assay relative to control; type: functional; conditions: read-out: Activity
[25] = system: NCI-H460; experiment: Cytotoxicity against human NCI-H460 cells assessed as cell growth at 80 uM by sulforhodamine B assay relative to control; type: functional; conditions: read-out: Activity
[26] = system: OVCAR-5; experiment: Cytotoxicity against human OVCAR5 cells assessed as cell growth at 8 uM by sulforhodamine B assay relative to control; type: functional; conditions: read-out: Activity
[27] = system: Hs-578T; experiment: Cytotoxicity against human Hs578T cells assessed as cell growth at 800 nM by sulforhodamine B assay relative to control; type: functional; conditions: read-out: Activity
[28] = system: HCC 2998; experiment: Cytotoxicity against human HCC2998 cells assessed as cell growth at 800 nM by sulforhodamine B assay relative to control; type: functional; conditions: read-out: Activity
[29] = system: HCT-15; experiment: Cytotoxicity against human HCT15 cells assessed as cell growth at 80 uM by sulforhodamine B assay relative to control; type: functional; conditions: read-out: Activity
[30] = system: EKVX; experiment: Cytotoxicity against human EKVX cells by sulforhodamine B assay; type: functional; conditions: for TGI: read-out: pTGI (converted)
Method in brief: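 Run by the NCI Developmental Therapeutics Program on its 60-line human tumour cell panel using the standard procedure. Compounds went through a single-concentration prescreen first, and those active by NCI criteria went on to a five-concentration growth-inhibition test. GI50 is the concentration that cuts growth of treated cells to half that of untreated control cells.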

[31] = system: 786-0; experiment: Cytotoxicity against human 786-0 cells assessed as cell growth at 800 nM by sulforhodamine B assay relative to control; type: functional; conditions: read-out: Activity; method in brief: as §2
[32] = system: NCI/ADR-RES; experiment: Cytotoxicity against human NCI/ADR-RES cells assessed as cell growth at 80 uM by sulforhodamine B assay relative to control; type: functional; conditions: read-out: Activity
[33] = system: HL-60(TB); experiment: Cytotoxicity against human HL-60(TB) cells assessed as cell growth at 80 uM by sulforhodamine B assay relative to control; type: functional; conditions: read-out: Activity
[34] = system: HCT-15; experiment: Cytotoxicity against human HCT15 cells assessed as cell growth at 8 nM by sulforhodamine B assay relative to control; type: functional; conditions: read-out: Activity
[35] = system: KM12; experiment: Cytotoxicity against human KM12 cells assessed as cell growth at 800 nM by sulforhodamine B assay relative to control; type: functional; conditions: read-out: Activity
[36] = system: NCI-H23; experiment: Cytotoxicity against human NCI-H23 cells assessed as cell growth at 800 nM by sulforhodamine B assay relative to control; type: functional; conditions: read-out: Activity
[37] = system: A498; experiment: Cytotoxicity against human A498 cells assessed as cell growth at 80 uM by sulforhodamine B assay relative to control; type: functional; conditions: read-out: Activity; method in brief: as §2
[38] = system: NCI-H322M; experiment: Cytotoxicity against human NCI-H322M cells assessed as cell growth at 80 nM by sulforhodamine B assay relative to control; type: functional; conditions: read-out: Activity
[39] = system: HL-60(TB); experiment: Cytotoxicity against human HL-60(TB) cells assessed as cell growth at 80 nM by sulforhodamine B assay relative to control; type: functional; conditions: read-out: Activity
[40] = system: OVCAR-4; experiment: Cytotoxicity against human OVCAR4 cells assessed as cell growth at 8 uM by sulforhodamine B assay relative to control; type: functional; conditions: read-out: Activity

C/C=C1\NC(=O)[C@H](Cc2ccccc2)NC(=O)[C@@H](C(C)C)NC(=O)[C@@H]([C@@H](C)CC)NC(=O)[C@H](NC(=O)[C@H](NC(=O)[C@H](CCCNCc2ccc(N3CCOCC3)cc2)NC(=O)[C@H]2CCCN2C(=O)[C@H](NC(=O)[C@@H](NC(=O)[C@@H](NC(=O)[C@H](NC(=O)CCCC(C)C)C(C)C)[C@@H](C)O)C(C)C)C(C)C)[C@@H](C)CC)[C@@H](C)OC(=O)[C@H](C(C)C)NC1=O
growth at 0.008 µM [1]: 87%
growth at 80 µM [2]: -9%
growth at 80 µM [3]: 6%
LC50 [4]: > 75900 nM
GI50 ([4]; read-out: GI50): 201 nM
GI50 ([4]; read-out: pGI50 (converted)): 200 nM
growth at 8 µM [5]: -2%
growth at 0.8 µM [6]: 102%
growth at 0.8 µM [7]: 90%
growth at 0.008 µM [8]: 107%
growth at 8 µM [9]: 20%
growth at 80 µM [10]: -26%
growth at 0.008 µM [11]: 103%
growth at 8 µM [12]: -74%
GI50 [13]: 1350 nM
TGI [13]: 2750 nM
growth at 8 µM [14]: -70%
IC50 [15]: 5000 nM
MFC [15]: 20 µM (≈ 33.1 µg/mL)
MIC [15]: 10 µM (≈ 16.5 µg/mL)
growth at 0.08 µM [16]: 106%
growth at 80 µM [17]: 13%
growth at 80 µM [18]: -15%
growth at 0.8 µM [19]: 102%
growth at 0.08 µM [20]: 107%
growth at 8 µM [21]: -100%
Activity [22]: Active
growth at 0.08 µM [23]: 99%
growth at 0.8 µM [24]: 97%
growth at 80 µM [25]: 2%
growth at 8 µM [26]: -74%
growth at 0.8 µM [27]: 36%
growth at 0.8 µM [28]: 6%
growth at 80 µM [29]: -45%
GI50 [30]: 776 nM
TGI [30]: 1910 nM
growth at 0.8 µM [31]: 101%
growth at 80 µM [32]: -58%
growth at 80 µM [33]: -24%
growth at 0.008 µM [34]: 98%
growth at 0.8 µM [35]: -15%
growth at 0.8 µM [36]: 103%
growth at 80 µM [37]: -91%
growth at 0.08 µM [38]: 92%
growth at 0.08 µM [39]: 96%
growth at 8 µM [40]: -59%

C/C=C1\NC(=O)[C@H](Cc2ccccc2)NC(=O)[C@@H](C(C)C)NC(=O)[C@@H]([C@@H](C)CC)NC(=O)[C@H](NC(=O)[C@H](NC(=O)[C@H](CCCNCc2ccc(F)c(C)c2)NC(=O)[C@H]2CCCN2C(=O)[C@H](NC(=O)[C@@H](NC(=O)[C@@H](NC(=O)[C@H](NC(=O)CCCC(C)C)C(C)C)[C@@H](C)O)C(C)C)C(C)C)[C@@H](C)CC)[C@@H](C)OC(=O)[C@H](C(C)C)NC1=O
growth at 0.008 µM [1]: 97%
growth at 80 µM [2]: -36%
growth at 80 µM [3]: 3%
GI50 ([4]; read-out: GI50): 155 nM
TGI ([4]; read-out: TGI): 328 nM
GI50 ([4]; read-out: pGI50 (converted)): 155 nM
TGI ([4]; read-out: pTGI (converted)): 331 nM
growth at 8 µM [5]: -62%
growth at 0.8 µM [6]: 107%
growth at 0.8 µM [7]: 83%
growth at 0.008 µM [8]: 99%
growth at 8 µM [9]: -55%
growth at 80 µM [10]: -18%
growth at 0.008 µM [11]: 101%
growth at 8 µM [12]: -80%
GI50 [13]: 1290 nM
LC50 (concentration killing 50% of cells) [13]: 4790 nM
TGI [13]: 2450 nM
growth at 8 µM [14]: -84%
IC50 [15]: 3090 nM
MFC [15]: 10 µM (≈ 16 µg/mL)
MIC [15]: 10 µM (≈ 16 µg/mL)
growth at 0.08 µM [16]: 107%
growth at 80 µM [17]: 33%
growth at 80 µM [18]: -20%
growth at 0.8 µM [19]: 101%
growth at 0.08 µM [20]: 103%
growth at 8 µM [21]: -98%
Activity [22]: Active
growth at 0.08 µM [23]: 85%
growth at 0.8 µM [24]: 88%
growth at 80 µM [25]: 2%
growth at 8 µM [26]: -95%
growth at 0.8 µM [27]: -5%
growth at 0.8 µM [28]: -47%
growth at 80 µM [29]: -78%
GI50 [30]: 759 nM
CC50 ([30]; read-out: pLC50 (the source's name) (converted)): 4370 nM
TGI [30]: 1820 nM
growth at 0.8 µM [31]: 96%
growth at 80 µM [32]: -60%
growth at 80 µM [33]: -37%
growth at 0.008 µM [34]: 100%
growth at 0.8 µM [35]: -55%
growth at 0.8 µM [36]: 98%
growth at 80 µM [37]: -100%
growth at 0.08 µM [38]: 95%
growth at 0.08 µM [39]: 97%
growth at 8 µM [40]: -65%

Reference: ChEMBL document CHEMBL1921722, “In vitro and in vivo evaluation of select kahalalide F analogs with antitumor and antifungal activities” (Bioorg Med Chem, 2011)
